How the values were obtained:
Assay type in all cases: functional
[1] = system: A549; assay: Growth inhibition of human A549/ATCC cells incubated for 48 hrs by sulforhodamine B assay; details: A549, 48 h; for CC50: read-out: LC50 (the source's name)
In short: (§1)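 NCI-60 five-dose screen at 0.01, 0.1, 1, 10 and 100 µM, 48 h incubation, sulforhodamine B end point. GI50 (50% decrease in net growth), TGI (total growth inhibition) and LC50 (net 50% loss of initial cells) taken from log concentration versus % growth inhibition curves.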

[2] = system: HOP-92; assay: Growth inhibition of human HOP92 cells incubated for 48 hrs by sulforhodamine B assay; details: HOP-92, 48 h; for CC50: read-out: LC50 (the source's name); in short: as §1
[3] = system: NCI-H226; assay: Growth inhibition of human NCI-H226 cells incubated for 48 hrs by sulforhodamine B assay; details: NCI-H226, 48 h; in short: as §1
[4] = system: NCI-H322M; assay: Growth inhibition of human NCI-H322M cells incubated for 48 hrs by sulforhodamine B assay; details: for CC50: read-out: LC50 (the source's name); in short: as §1
[5] = system: NCI-H460; assay: Growth inhibition of human NCI-H460 cells incubated for 48 hrs by sulforhodamine B assay; details: NCI-H460, 48 h; for CC50: read-out: LC50 (the source's name); in short: as §1
[6] = system: NCI-H522; assay: Growth inhibition of human NCI-H522 cells incubated for 48 hrs by sulforhodamine B assay; details: NCI-H522, 48 h; for CC50: read-out: LC50 (the source's name); in short: as §1
[7] = system: HCC 2998; assay: Growth inhibition of human HCC2998 cells incubated for 48 hrs by sulforhodamine B assay; details: HCC 2998, 48 h; for CC50: read-out: LC50 (the source's name); in short: as §1
[8] = system: HCT-15; assay: Growth inhibition of human HCT15 cells incubated for 48 hrs by sulforhodamine B assay; details: HCT-15, 48 h; for CC50: read-out: LC50 (the source's name); in short: as §1
[9] = system: SF-295; assay: Growth inhibition of human SF295 cells incubated for 48 hrs by sulforhodamine B assay; details: SF-295, 48 h; for CC50: read-out: LC50 (the source's name)
In short: (§2)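 NCI 60 human tumour cell line panel, five-dose study at 0.01, 0.1, 1, 10 and 100 µM, 48 h incubation. Sulforhodamine B protein-binding dye end point. GI50 (50% decrease in net cell growth), TGI (total growth inhibition) and LC50 (net 50% loss of initial cells) read from log concentration versus % growth inhibition curves.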

[10] = system: SNB-19; assay: Growth inhibition of human SNB19 cells incubated for 48 hrs by sulforhodamine B assay; details: SNB-19, 48 h; for CC50: read-out: LC50 (the source's name); in short: as §2
[11] = system: LOX IMVI; assay: Growth inhibition of human LOXIMVI cells incubated for 48 hrs by sulforhodamine B assay; details: for CC50: read-out: LC50 (the source's name); in short: as §1
[12] = system: SK-MEL-2; assay: Growth inhibition of human SK-MEL-2 cells incubated for 48 hrs by sulforhodamine B assay; details: SK-MEL-2, 48 h; for CC50: read-out: LC50 (the source's name); in short: as §2
[13] = system: UACC-257; assay: Growth inhibition of human UACC257 cells incubated for 48 hrs by sulforhodamine B assay; details: UACC-257, 48 h; for CC50: read-out: LC50 (the source's name); in short: as §2
[14] = system: IGROV-1; assay: Growth inhibition of human IGROV1 cells incubated for 48 hrs by sulforhodamine B assay; details: IGROV-1, 48 h; for CC50: read-out: LC50 (the source's name); in short: as §1
[15] = system: OVCAR-4; assay: Growth inhibition of human OVCAR4 cells incubated for 48 hrs by sulforhodamine B assay; details: OVCAR-4, 48 h; in short: as §1
[16] = system: OVCAR-8; assay: Growth inhibition of human OVCAR8 cells incubated for 48 hrs by sulforhodamine B assay; details: OVCAR-8, 48 h; for CC50: read-out: LC50 (the source's name); in short: as §1
[17] = system: NCI/ADR-RES; assay: Growth inhibition of human NCI/ADR-RES cells incubated for 48 hrs by sulforhodamine B assay; in short: as §1
[18] = system: SK-OV-3; assay: Growth inhibition of human SKOV3 cells incubated for 48 hrs by sulforhodamine B assay; details: SK-OV-3, 48 h; for CC50: read-out: LC50 (the source's name); in short: as §2
[19] = system: A498; assay: Growth inhibition of human A498 cells incubated for 48 hrs by sulforhodamine B assay; details: A498, 48 h; in short: as §1
[20] = system: SN12C; assay: Growth inhibition of human SN12C cells incubated for 48 hrs by sulforhodamine B assay; details: for CC50: read-out: LC50 (the source's name); in short: as §2
[21] = system: TK-10; assay: Growth inhibition of human TK10 cells incubated for 48 hrs by sulforhodamine B assay; details: TK-10, 48 h; for CC50: read-out: LC50 (the source's name); in short: as §2
[22] = system: DU-145; assay: Growth inhibition of human DU145 cells incubated for 48 hrs by sulforhodamine B assay; details: DU-145, 48 h; for CC50: read-out: LC50 (the source's name); in short: as §1
[23] = system: MDA-MB-231; assay: Growth inhibition of human MDA-MB-231 cells incubated for 48 hrs by sulforhodamine B assay; details: MDA-MB-231, 48 h; in short: as §1
[24] = system: Hs-578T; assay: Growth inhibition of human Hs 578T cells incubated for 48 hrs by sulforhodamine B assay; in short: as §1
[25] = system: T47D; assay: Growth inhibition of human T47D cells incubated for 48 hrs by sulforhodamine B assay; details: for CC50: read-out: LC50 (the source's name); in short: as §2
[26] = system: MDA-MB-468; assay: Growth inhibition of human MDA-MB-468 cells incubated for 48 hrs by sulforhodamine B assay; details: MDA-MB-468, 48 h; in short: as §1
[27] = system: SF-539; assay: Anticancer activity against human SF539 cells assessed as cell growth at 10 uM after 48 hrs by sulforhodamine B assay relative to control; details: SF-539, 48 h, read-out: Activity
In short: (§3)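 Single-dose NCI-60 panel screen: compound added at 10 µM and the culture incubated 48 h. The end point was read by protein staining with sulforhodamine B. The value is percent growth of treated cells relative to untreated control cells, reported as a mean graph across the panel.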

[28] = system: SNB-19; assay: Anticancer activity against human SNB19 cells assessed as cell growth at 10 uM after 48 hrs by sulforhodamine B assay relative to control; details: SNB-19, 48 h, read-out: Activity; in short: as §3
[29] = read-out: LC50 (the source's name)

SMILES: C=C1CC[C@@H]2[C@](C)(COC(C)=O)[C@H](OC(C)=O)CC[C@@]2(C)[C@H]1CC(Nc1ccc(S(=O)(=O)Nc2ncccn2)cc1)C1=CCOC1=O (stereo partly drawn)
- GI50 [1]: 3.18 µM
- TGI [1]: 9.98 µM
- CC50 [1]: 34.6 µM
- GI50 [2]: 3.1 µM
- TGI [2]: 8.85 µM
- CC50 [2]: 31.1 µM
- GI50 [3]: 1.63 µM
- TGI [3]: 3.57 µM
- GI50 [4]: 3.12 µM
- TGI [4]: 11.1 µM
- CC50 [4]: 35.6 µM
- GI50 [5]: 1.98 µM
- TGI [5]: 4.06 µM
- CC50 [5]: 8.32 µM
- GI50 [6]: 0.49 µM
- TGI [6]: 2.07 µM
- CC50 [6]: 6.45 µM
- GI50 [7]: 2.1 µM
- TGI [7]: 3.81 µM
- CC50 [7]: 6.9 µM
- GI50 [8]: 1.21 µM
- TGI [8]: 3.32 µM
- CC50 [8]: 9.15 µM
- GI50 [9]: 6.07 µM
- TGI [9]: 18.7 µM
- CC50 [9]: 44.6 µM
- GI50 [10]: 1.63 µM
- TGI [10]: 3.76 µM
- CC50 [10]: 8.65 µM
- GI50 [11]: 0.89 µM
- TGI [11]: 2.21 µM
- CC50 [11]: 5.06 µM
- GI50 [12]: 2.36 µM
- TGI [12]: 7.2 µM
- CC50 [12]: 30.4 µM
- GI50 [13]: 2.34 µM
- TGI [13]: 6.07 µM
- CC50 [13]: 21.9 µM
- GI50 [14]: 2.04 µM
- TGI [14]: 4.41 µM
- CC50 [14]: 9.53 µM
- GI50 [15]: 1.85 µM
- LC50 [15]: 19.3 µM
- TGI [15]: 5.26 µM
- GI50 [16]: 1.48 µM
- TGI [16]: 3.55 µM
- CC50 [16]: 8.53 µM
- GI50 [17]: 1.83 µM
- LC50 (concentration giving net 50% loss of initial cells) [17]: > 100 µM
- TGI [17]: 5.28 µM
- GI50 [18]: 6.27 µM
- TGI [18]: 18.3 µM
- CC50 [18]: 42.8 µM
- GI50 [19]: 12.3 µM
- LC50 (concentration giving net 50% loss of initial cells) [19]: 49.9 µM
- TGI [19]: 24.7 µM
- GI50 [20]: 0.43 µM
- TGI [20]: 1.96 µM
- CC50 [20]: 5.82 µM
- GI50 [21]: 2.77 µM
- TGI [21]: 6.03 µM
- CC50 [21]: 18.3 µM
- GI50 [22]: 1.62 µM
- TGI [22]: 3.07 µM
- CC50 [22]: 5.83 µM
- GI50 [23]: 1.95 µM
- LC50 (concentration giving net 50% loss of initial cells) [23]: 7.91 µM
- TGI [23]: 3.93 µM
- GI50 [24]: 3.54 µM
- LC50 [24]: > 100 µM
- TGI [24]: 24.4 µM
- GI50 [25]: 2 µM
- TGI [25]: 5.46 µM
- CC50 [25]: > 100 µM
- GI50 [26]: 1.33 µM
- TGI [26]: 3.57 µM
- growth at 10 µM [27]: -69%
- growth at 10 µM [28]: 36.7%

SMILES: C=C1CC[C@@H]2[C@](C)(COC(C)=O)[C@H](OC(C)=O)CC[C@@]2(C)[C@H]1CC(Nc1ccc(S(=O)(=O)Nc2nccs2)cc1)C1=CCOC1=O (stereo partly drawn)
- GI50 [1]: 3.67 µM
- TGI [1]: 11.2 µM
- CC50 [1]: 40.4 µM
- GI50 [2]: 12.4 µM
- TGI [2]: 25.3 µM
- CC50 [2]: 52 µM
- GI50 [3]: 2.36 µM
- TGI [3]: 5.37 µM
- CC50 [3, 29]: > 100 µM
- GI50 [4]: 12 µM
- TGI [4]: 24.9 µM
- CC50 [4]: 51.6 µM
- GI50 [5]: 10.7 µM
- TGI [5]: 25.3 µM
- CC50 [5]: 59.9 µM
- GI50 [6]: 1.72 µM
- TGI [6]: 4.32 µM
- CC50 [6]: 21.2 µM
- GI50 [7]: 7.78 µM
- TGI [7]: 21.3 µM
- CC50 [7]: 50.3 µM
- GI50 [8]: 1.73 µM
- TGI [8]: 4.12 µM
- CC50 [8]: 9.84 µM
- GI50 [9]: 13.8 µM
- TGI [9]: 27.2 µM
- CC50 [9]: 53.8 µM
- GI50 [10]: 4.36 µM
- TGI [10]: 16.1 µM
- CC50 [10]: 46 µM
- GI50 [11]: 1.59 µM
- TGI [11]: 3.31 µM
- CC50 [11]: 6.92 µM
- GI50 [12]: 10.6 µM
- TGI [12]: 24.3 µM
- CC50 [12]: 56.1 µM
- GI50 [13]: 2.55 µM
- TGI [13]: 5.61 µM
- CC50 [13]: 17.2 µM
- GI50 [14]: 4.54 µM
- TGI [14]: 17.1 µM
- CC50 [14]: 47.5 µM
- GI50 [15]: 4.53 µM
- LC50 [15]: 43.9 µM
- TGI [15]: 17.7 µM
- GI50 [16]: 3.14 µM
- TGI [16]: 10.8 µM
- CC50 [16]: 47.7 µM
- GI50 [17]: 2.97 µM
- LC50 (concentration giving net 50% loss of initial cells) [17]: > 100 µM
- TGI [17]: 12.7 µM
- GI50 [18]: 14.4 µM
- TGI [18]: 27.8 µM
- CC50 [18]: 53.5 µM
- GI50 [19]: 18.2 µM
- LC50 (concentration giving net 50% loss of initial cells) [19]: 58.5 µM
- TGI [19]: 32.6 µM
- GI50 [20]: 1.87 µM
- TGI [20]: 4.39 µM
- CC50 [20]: 14.3 µM
- GI50 [21]: 9.45 µM
- TGI [21]: 21.2 µM
- CC50 [21]: 46.1 µM
- GI50 [22]: 4.47 µM
- TGI [22]: 15.8 µM
- CC50 [22]: 39.8 µM
- GI50 [23]: 3.3 µM
- LC50 (concentration giving net 50% loss of initial cells) [23]: 37.6 µM
- TGI [23]: 8.25 µM
- GI50 [24]: 10.8 µM
- LC50 [24]: > 100 µM
- TGI [24]: 60.4 µM
- GI50 [25]: 3.39 µM
- TGI [25]: 20.8 µM
- CC50 [25]: > 100 µM
- GI50 [26]: 1.83 µM
- TGI [26]: 4.43 µM
- CC50 [26, 29]: 14.1 µM
- growth at 10 µM [27]: -67.1%
- growth at 10 µM [28]: 49.1%
